Measured values published in ChEMBL document CHEMBL5325455, “Daphnanes diterpenes from the latex of Hura crepitans L. and their PKCζ-dependent anti-proliferative activity on colorectal cancer cells” (Bioorg Med Chem, 2023).
Active and inactive are the calls of the source. The rule behind the calls is not given here.

Key:
Caco-2 [1] = test: Cytostatic activity against human Caco-2 cells assessed as inhibition of cell growth at 0.5 ug/ml incubated for 48 hrs by MTS assay relative to control; format: functional
How it was run: (§1)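 Caco-2 cells were seeded at 40 000/well 48 h before dosing. Compound was diluted from a 10 mg/mL DMSO stock into medium (0.125, 0.5 or 1 µg/mL final; DMSO ≤0.01%) and added in triplicate for 48 h. Viability was read by MTS absorbance at 490 nm and expressed relative to the DMSO control.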

Caco-2 [2] = test: Induction of morphological changes in human Caco-2 cells assessed as cellular aggregates formation at 0.125 ug/ml incubated for 48 hrs by Hoechst 3342 and phalloidin staining based confocal microscopic analysis; format: functional, cell-based; conditions: dose 0.125 µg/ml
How it was run: (§2)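 Caco-2 cells (40 000/well) were exposed for 48 h, then fixed in 3.7% PFA and permeabilised with Triton X100/BSA. Actin was stained with phalloidin and nuclei with Hoechst 3342, and cells were viewed by confocal microscopy.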

Caco-2 [3] = test: Induction of morphological changes in human Caco-2 cells assessed as densification of cytoskeleton at 1 ug/ml incubated for 48 hrs by Hoechst 3342 and phalloidin staining based confocal microscopic analysis; format: functional, cell-based; conditions: dose 1.0 µg/ml; how it was run: as §2
Caco-2 [4] = test: Induction of morphological changes in human Caco-2 cells assessed as reorganization of epithelial tissue architecture by measuring effect on actin density at 1 ug/ml preincubated for 30 mins with CRT0066854 hydrochloride followed by compound addition and measured after 48 hrs by Hoechst 3342 and phalloidin staining based confocal microscopic analysis; format: functional, cell-based; conditions: dose 1.0 µg/ml
How it was run: (§3)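 CRT0066854 hydrochloride (2.5 µM) was added to Caco-2 cells 30 min before compound at 1 µg/mL. After 48 h, nuclei and actin cytoskeleton were labelled and confocal views taken with a 20X objective; duplicates from one experiment.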

[5] = molecular target: Glycogen synthase kinase-3 beta (Homo sapiens) (UniProt P49841); test: Inhibition of GSK3beta in human Caco-2 cells assessed as increase in phosphorylation at serine 9 residue at 1 ug/ml incubated for 48 hrs by Western blot analysis; format: cell-based; conditions: dose 1.0 µg/ml
Glycogen synthase kinase-3 beta (Homo sapiens), sequence (P49841 whole entry, looked up): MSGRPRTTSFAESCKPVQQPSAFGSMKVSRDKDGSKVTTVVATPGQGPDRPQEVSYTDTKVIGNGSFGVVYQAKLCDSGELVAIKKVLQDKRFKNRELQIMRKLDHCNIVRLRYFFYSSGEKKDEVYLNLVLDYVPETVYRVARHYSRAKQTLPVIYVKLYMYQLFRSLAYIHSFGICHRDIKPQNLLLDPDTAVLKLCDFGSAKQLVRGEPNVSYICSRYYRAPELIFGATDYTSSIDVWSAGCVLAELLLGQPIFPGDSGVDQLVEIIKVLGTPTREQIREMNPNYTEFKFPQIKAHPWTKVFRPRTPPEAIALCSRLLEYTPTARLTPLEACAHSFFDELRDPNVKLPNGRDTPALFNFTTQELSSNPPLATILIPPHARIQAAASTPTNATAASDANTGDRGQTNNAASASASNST
How it was run: (§4)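 Caco-2 cells (0.25 × 10^6/well) were treated at 1 µg/mL for 48 h and lysed in pH 7.4 Tris/NaCl/Triton/EDTA buffer with protease and phosphatase inhibitors. 30 µg protein was run per lane on 4–15% gels and blotted for pSer9-GSK3β, total GSK3β, pSer473-Akt, total Akt and β-catenin, with actin as loading control. Detection was by ECL; n=2, t-test versus DMSO.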

Caco-2 [6] = test: Upregulation of AKT protein expression in human Caco-2 cells at 1 ug/ml incubated for 48 hrs by Western blot analysis; format: functional, cell-based; conditions: dose 1.0 µg/ml; how it was run: as §4
Zika virus = test: Antiviral activity against ZIKV expressing GFP reporter gene measured 24 hrs post infection; format: functional, organism-based
How it was run: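 Cells in 96-well plates were exposed to serial concentrations starting at 50 µg/mL and infected with GFP-reporter Zika virus at MOI 1. At 24 h post-infection, cells were fixed in 3.7% PFA and GFP-positive cells were counted by flow cytometry.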

SARS-CoV-2 = test: Antiviral activity against SARS-CoV-2 assessed as reduction in progeny production measured 24 hrs post infection by PFU assay; format: functional, organism-based; conditions: Severe acute respiratory syndrome coronavirus 2, 24 h
[7] = tested on: Colorectal epithelial cell; test: Cytostatic activity against human Colorectal epithelial cells isolated from left colon of patient with sigmoido-vaginal fistula for diverticulitis cultured as organoids at 1 ug/ml incubated for 48 hrs by CellTiter-Glo luminescence assay; format: functional, cell-based; conditions: dose 1.0 µg/ml
How it was run: (§5)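 Primary colonic epithelial cells (3 control and 2 CRC patients) were expanded as organoids or spheroids in Matrigel with EGF/noggin/Wnt3a/R-spondin medium. Single cells were seeded at 2500/well and allowed 48 h to form colonoids, then exposed for 48 h at 0.01, 0.1 or 1 µg/mL, with 5FdU at 1 µg/mL as positive control. Viability was read by CellTiter-Glo luminescence versus DMSO or medium control.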

[8] = (§6) Cytostatic activity against human Colorectal epithelial cells isolated from patient with well-differentiated colonic adenocarcinoma cultured as organoids assessed as inhibition of cell growth at 0.1 ug/ml incubated for 48 hrs by CellTiter-Glo luminescence assay relative to control; format: functional; how it was run: as §5
[9] = as §6, with “adenocarcinoma and undergone nine courses of chemotherapy” for “adenocarcinoma”; format: functional; how it was run: as §5
[10] = molecular target: Protein kinase C delta type (Homo sapiens) (UniProt Q05655); test: Inhibition of PKCdelta in human Caco-2 cells assessed as reduction in protein phosphorylation at Ser664 residue at 1 ug/ml incubated for 48 hrs by Western blot analysis; format: cell-based; conditions: dose 1.0 µg/ml
Protein kinase C delta type (Homo sapiens), sequence (Q05655 whole entry, looked up): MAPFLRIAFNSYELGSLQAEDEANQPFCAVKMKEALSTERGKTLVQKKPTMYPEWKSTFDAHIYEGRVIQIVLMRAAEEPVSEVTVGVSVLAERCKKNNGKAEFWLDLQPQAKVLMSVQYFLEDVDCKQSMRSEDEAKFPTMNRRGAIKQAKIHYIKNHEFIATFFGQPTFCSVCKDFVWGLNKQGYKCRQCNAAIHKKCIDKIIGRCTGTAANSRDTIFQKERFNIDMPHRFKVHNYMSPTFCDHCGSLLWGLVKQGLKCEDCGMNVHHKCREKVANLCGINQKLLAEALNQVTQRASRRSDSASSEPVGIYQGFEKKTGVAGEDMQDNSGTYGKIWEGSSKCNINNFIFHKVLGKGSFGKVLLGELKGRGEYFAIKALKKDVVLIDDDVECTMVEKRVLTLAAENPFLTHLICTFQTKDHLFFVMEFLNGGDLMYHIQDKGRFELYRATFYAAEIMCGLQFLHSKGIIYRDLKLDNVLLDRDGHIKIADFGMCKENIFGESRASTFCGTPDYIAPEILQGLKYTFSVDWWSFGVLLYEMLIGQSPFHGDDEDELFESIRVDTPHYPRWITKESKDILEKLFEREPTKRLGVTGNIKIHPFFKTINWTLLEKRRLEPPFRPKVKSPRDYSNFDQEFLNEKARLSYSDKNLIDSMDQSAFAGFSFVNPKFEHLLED

[11] = molecular target: Protein kinase C delta type (Homo sapiens) (UniProt Q05655); test: Inhibition of PKCdelta in human Caco-2 cells assessed as reduction in protein phosphorylation at Ser664 residue at 1 ug/ml preincubated for 15 mins with PKCalpha inhibitor, Go6976 followed by compound addition and measured after 48 hrs by Western blot analysis; format: cell-based; conditions: dose 1.0 µg/ml
How it was run: (§7)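 Caco-2 cells were given 0.2 µM Gö6976 for 15 min, then compound at 1 µg/mL for 48 h. Lysates (30 µg protein) were blotted for pSer664-PKCδ and total PKCδ with actin loading control, and the pSer664/total PKCδ ratio was quantified. Data are from one experiment.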

[12] = molecular target: Protein kinase C delta type (Homo sapiens) (UniProt Q05655); test: Inhibition of PKCdelta in human Caco-2 cells assessed as ratio of phosphorylated PKCdelta at Ser664 residue to total PKCdelta level at 1 ug/ml preincubated for 15 mins with PKCalpha inhibitor, Go6976 followed by compound addition and measured after 48 hrs by Western blot analysis (reference value: 0.94); format: cell-based; conditions: dose 1.0 µg/ml; how it was run: as §7
Caco-2 [13] = test: Cytostatic activity against human Caco-2 cells assessed as inhibition of cell growth at 1 ug/ml incubated for 48 hrs by MTS assay relative to control; format: functional; how it was run: as §1
Caco-2 [14] = test: Induction of morphological changes in human Caco-2 cells assessed as effect on cellular aggregation at 1 ug/ml preincubated for 30 mins with CRT0066854 hydrochloride followed by compound addition and measured after 48 hrs by Hoechst 3342 and phalloidin staining based confocal microscopic analysis; format: functional, cell-based; conditions: dose 1.0 µg/ml; how it was run: as §3

In the case of `C=C(C)[C@]12C[C@@H](C)[C@@]34O[C@](/C=C/C=C/CCCCCCCCC)(O[C@@H]1[C@@H]3[C@@H]1O[C@]1(CO)[C@@H](O)[C@]1(O)C(=O)C(C)=C[C@H]14)O2`, the inhibition at 0.5 µg/mL (Caco-2 [1]) is reported as 20%, the Activity (Caco-2 [2]) is reported as “Active” and the Activity (Caco-2 [3]) is reported as “Active”. The Activity (Caco-2 [4]) was “inactive”, the inhibition [5] was “Active” and the Activity (Caco-2 [6]) was “Active”. For the same molecule, the IC50 (Zika virus) was over 50 µM, the IC50 (SARS-CoV-2) was 64.2 µM and the Activity [7] was “Active”. The inhibition at 0.1 µg/mL [8] was 40%, the inhibition at 0.1 µg/mL [9] was 40% and the inhibition [10] was “Active”. For the same molecule, the inhibition [11] was “Active” and the Ratio [12] was 0.68.
In the case of `C=C(C)[C@]12C[C@@H](C)[C@@]34O[C@](/C=C/[C@@H]5O[C@H]5CCCCCCCCC)(O[C@@H]1[C@@H]3[C@@H]1O[C@]1(CO)[C@@H](O)[C@]1(O)C(=O)C(C)=C[C@H]14)O2`, the inhibition at 1 µg/mL (Caco-2 [13]) is reported as 30%, the Activity (Caco-2 [2]) is reported as “Active” and the Activity (Caco-2 [3]) is reported as “Active”. For the same molecule, the Activity (Caco-2 [14]) was “inactive”, the inhibition [5] was “Active” and the Activity (Caco-2 [6]) was “Active”. The Activity [7] was “Active”, the inhibition at 0.1 µg/mL [8] was 40% and the inhibition at 0.1 µg/mL [9] was 40%.
